Data taken from ChEMBL document CHEMBL5032492, “Aminoalkoxycarbonyloxymethyl Ether Prodrugs with a pH-Triggered Release Mechanism: A Case Study Improving the Solubility, Bioavailability, and Efficacy of Antimalarial 4(1H)-Quinolones with Single Dose Cures” (J Med Chem, 2021).
In brackets after ≈: the same amount, converted by molar mass. Activity calls are given as the source filed them. The rule behind the calls is not given here.

Tests used:
[1] = AUC (0 to 24 hrs) in BALB/c mouse at 50 mg/kg, po; format: ADME, organism-based; set-up: time < 24 hr, route oral, dose 50 mg/kg; settings: in vivo
Procedure, shortened: (§1)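 Single oral dose in mice, formulated in 0.5% aqueous HEC; doses of 3, 10 or 50 mg/kg. The parent 4(1H)-quinolone was quantified in plasma over time after dosing, with a lower limit of quantification of 1 nM. PK parameters were derived from the plasma concentration profiles.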

Plasmodium berghei [2] = assay: (§2) In vivo antimalarial activity against blood stage Plasmodium berghei transfected with GFP infected in BALB/c mouse assessed as supression of parasitemia at 50 mg/kg, po administered once daily starting from day 3 to 5 post infection and measured at day 6 by Giemsa staining based flow cytometric analysis relative to control; format: functional
Procedure, shortened: (§3)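 Female BALB/c mice, 4–6 weeks old, five per group, were infected intraperitoneally with 2 × 10^6 P. berghei-GFP-infected red cells. Oral doses of 10 or 50 mg/kg in 0.5% aqueous HEC were given once daily on days 3–5 PI; prodrugs were suspended about 1 min before dosing. Parasitemia was measured by flow cytometry and Giemsa smears. Day-6 percent suppression was calculated versus untreated controls, with Welch-corrected t test.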

[3] = Toxicity in BALB/c mouse infected with blood stage Plasmodium berghei assessed as weight loss at up to at 50 mg/kg, po administered once daily starting from day 3 to 5 post infection and measured on day 6; format: organism-based; settings: in vivo
Procedure, shortened: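 P. berghei-infected BALB/c mice were dosed orally once daily on days 3–5 PI in 0.5% aqueous HEC, at doses up to 50 mg/kg. Body weight of treated animals was monitored for loss.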

[4] = Clearance in BALB/c mouse at 50 mg/kg, po; format: ADME, organism-based; settings: in vivo; procedure, shortened: as §1
Plasmodium berghei [5] = assay: as §2, with “10” for “50”; format: functional; procedure, shortened: as §3
[6] = Solubility of the compound in 0.5% hydroxyethylcellulose
[7] = Aqueous solubility of compound at pH 2.4; settings: buffer
Plasmodium falciparum [8] = assay: (§4) Antimalarial activity against chloroquine, pyrimethamine, mefloquine and atovaquone- resistant Plasmodium falciparum TM90-C2B infected in human erythrocytes assessed as reduction in parasite growth incubated for 48 hrs followed by addition of [3H]-hypoxanthine and measured after 24 hrs by Topcount liquid scintillation counting method; format: functional, organism-based; settings: Erythrocyte
Plasmodium berghei [9] = assay: (§5) In vivo antimalarial activity against blood stage Plasmodium berghei transfected with GFP infected in BALB/c mouse assessed as supression of parasitemia at 10 mg/kg, po administered thrice daily started from 3 days post infection and measured on day 6 by Giemsa staining based flow cytometric analysis relative to control; format: functional; settings: time 3 day
[10] = AUC (0 to 24 hrs) in BALB/c mouse at 10 mg/kg, po; format: ADME, organism-based; set-up: time < 24 hr, route oral, dose 10 mg/kg; settings: in vivo; procedure, shortened: as §1
[11] = Tmax in BALB/c mouse at 10 mg/kg, po; format: ADME, organism-based; settings: in vivo; procedure, shortened: as §1
[12] = Tmax in BALB/c mouse at 3 mg/kg, po; format: ADME, organism-based; settings: in vivo; procedure, shortened: as §1
[13] = AUC (0 to 24 hrs) in BALB/c mouse at 3 mg/kg, po; format: ADME, organism-based; set-up: time < 24 hr, route oral, dose 3 mg/kg; settings: in vivo; procedure, shortened: as §1
[14] = Clearance in BALB/c mouse at 3 mg/kg, po; format: ADME, organism-based; settings: in vivo; procedure, shortened: as §1
[15] = Apparent half life in BALB/c mouse at 10 mg/kg, po; format: ADME, organism-based; settings: in vivo, read-out: t1/2(app) (converted); procedure, shortened: as §1
[16] = Volume of distribution in BALB/c mouse at 3 mg/kg, po; format: ADME, organism-based; settings: in vivo; procedure, shortened: as §1
[17] = Cmax in BALB/c mouse at 3 mg/kg, po; format: ADME, organism-based; set-up: route oral, dose 3 mg/kg; settings: in vivo; procedure, shortened: as §1
[18] = Volume of distribution in BALB/c mouse at 10 mg/kg, po; format: ADME, organism-based; settings: in vivo; procedure, shortened: as §1
[19] = Clearance in BALB/c mouse at 10 mg/kg, po; format: ADME, organism-based; settings: in vivo; procedure, shortened: as §1
Plasmodium berghei [20] = assay: as §5, with “as single dose on” for “thrice daily started from”; format: functional
Procedure, shortened: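 Female BALB/c mice, 4–6 weeks old, five per dose group, were infected intraperitoneally with 2 × 10^6 P. berghei-GFP-infected red cells. Each received one oral dose on day 3 PI in 0.5% aqueous HEC; doses ranged 0.01–10 mg/kg. Parasitemia was measured from tail blood by flow cytometry and Giemsa smears. Percent suppression on day 6 PI was calculated versus untreated infected controls, with Welch-corrected unpaired t test.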

[21] = Apparent half life in BALB/c mouse at 3 mg/kg, po; format: ADME, organism-based; settings: in vivo, read-out: t1/2(app) (converted); procedure, shortened: as §1
[22] = Cmax in BALB/c mouse at 10 mg/kg, po; format: ADME, organism-based; set-up: route oral, dose 10 mg/kg; settings: in vivo; procedure, shortened: as §1
Plasmodium falciparum [23] = assay: as §4, with “chloroquine” for “chloroquine, pyrimethamine, mefloquine”, “pyrimethamine” for “atovaquone-”, “W2” for “TM90-C2B”; format: functional, organism-based; settings: W2, Erythrocyte
[24] = Tmax in BALB/c mouse at 50 mg/kg, po; format: ADME, organism-based; settings: in vivo; procedure, shortened: as §1
[25] = Cmax in BALB/c mouse at 50 mg/kg, po; format: ADME, organism-based; set-up: route oral, dose 50 mg/kg; settings: in vivo; procedure, shortened: as §1
[26] = Apparent half life in BALB/c mouse at 50 mg/kg, po; format: ADME, organism-based; settings: in vivo, read-out: t1/2(app) (converted); procedure, shortened: as §1
[27] = Volume of distribution in BALB/c mouse at 50 mg/kg, po; format: ADME, organism-based; settings: in vivo; procedure, shortened: as §1
[28] = Aqueous solubility of compound at pH 7.4; format: physicochemical; settings: buffer

AUC [1] [µmol·min/L]	clearance [4] [mL/min/kg]	solubility [6] [µM]	Structure (SMILES)	Activity (Plasmodium berghei [2]) [%]	Activity [3]	Activity (Plasmodium berghei [5]) [%]	solubility [7] [µM]	EC50 (Plasmodium falciparum [8]) [nM]	further results
11664	7.8	> 5500	CNCCCOC(=O)OCOc1c(-c2ccc(C(F)(F)F)cc2)c(C)nc2cc(OC)c(Cl)cc12.Cl	96	Non-Toxic	82	600	–	–
–	–	–	O=C1C(O)=C([C@H]2CC[C@H](c3ccc(Cl)cc3)CC2)C(=O)c2ccccc21 [ATOVAQUONE]	–	–	–	–	18200	–
–	–	–	CCN(CC)Cc1cc(Nc2ccnc3cc(Cl)ccc23)ccc1O [AMODIAQUINE]	–	–	>99	–	–	Activity (Plasmodium berghei [9]): >99%
–	–	–	COc1cc2[nH]c(C)c(-c3ccc(Oc4ccc(OC(F)(F)F)cc4)cc3F)c(=O)c2cc1Cl	–	–	–	–	–	AUC [10]: 580 µmol·min/L; Tmax [11]: 8 h; Tmax [12]: 4 h; AUC [13]: 228 µmol·min/L; clearance [14]: 26.6 mL/min/kg; half-life [15]: 14.5 h; Vd [16]: 19.6 L/kg; Cmax [17]: 310 nM; Vd [18]: 44 L/kg; clearance [19]: 34.9 mL/min/kg; Activity (Plasmodium berghei [20]; time 3 day): <1%; Activity (Plasmodium berghei [20]; time 3.0 day): inactive; half-life [21]: 8.5 h; Cmax [22]: 460 nM
222	610	–	COc1cc2[nH]c(C)c(-c3ccc(C(F)(F)F)cc3)c(=O)c2cc1Cl	10	Non-Toxic	11	< 1	–	–
–	–	–	COc1cc2[nH]c(C)c(-c3ccccc3C)c(=O)c2cc1Cl	28	Non-Toxic	29	6.9 (≈ 2.17 µg/mL)	38	EC50 (Plasmodium falciparum [23]): 21.9 nM
8031	11.6	> 5600	CNCCOC(=O)OCOc1c(-c2ccc(C(F)(F)F)cc2)c(C)nc2cc(OC)c(Cl)cc12.Cl	96	–	75	–	–	Tmax [24]: 4 h; Cmax [25]: 12000 nM; half-life [26]: 7.7 h; Vd [27]: 7.8 L/kg
–	–	–	CCCSc1ccc2nc(NC(=O)OC)[nH]c2c1 [ALBENDAZOLE]	–	–	–	100 (≈ 26.5 µg/mL)	–	solubility [28]: 6.1 µM (≈ 1.62 µg/mL)

Structure (SMILES)	AUC [1] [µmol·min/L]	clearance [4] [mL/min/kg]	solubility [6] [µM]	Activity (Plasmodium berghei [2]) [%]	Activity [3]	Activity (Plasmodium berghei [5]) [%]	solubility [7] [µM]	EC50 (Plasmodium falciparum [8]) [nM]	further results
CNCCCOC(=O)OCOc1c(-c2ccccc2C)c(C)nc2cc(OC)c(Cl)cc12.Cl	–	–	> 20000	72	Non-Toxic	52	> 100	170	EC50 (Plasmodium falciparum [23]): 269 nM
